From ChEMBL document CHEMBL4130631, “Identification of the Histidine Residue in Vitamin D Receptor That Covalently Binds to Electrophilic Ligands” (J Med Chem, 2018) come the findings set out here.

Assay [1] has as its target T1, Vitamin D3 receptor (Homo sapiens) (UniProt P11473).
T1 sequence (whole entry): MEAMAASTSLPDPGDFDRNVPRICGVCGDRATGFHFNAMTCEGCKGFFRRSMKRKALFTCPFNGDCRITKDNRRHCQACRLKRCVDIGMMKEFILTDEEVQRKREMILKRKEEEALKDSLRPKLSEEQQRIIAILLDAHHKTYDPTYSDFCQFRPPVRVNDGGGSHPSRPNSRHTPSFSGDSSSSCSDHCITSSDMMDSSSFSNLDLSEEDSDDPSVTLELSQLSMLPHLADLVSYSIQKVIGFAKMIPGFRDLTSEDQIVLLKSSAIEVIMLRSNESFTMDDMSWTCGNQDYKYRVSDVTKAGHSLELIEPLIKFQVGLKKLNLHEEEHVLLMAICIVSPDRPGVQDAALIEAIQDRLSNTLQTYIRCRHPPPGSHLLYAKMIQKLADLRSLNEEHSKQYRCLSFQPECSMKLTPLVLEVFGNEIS
Kind of assay: Agonist activity at human full-length VDR expressed in African green monkey COS7 cells by osteopontin luciferase reporter gene assay. The format is cell-based. Put shortly: (§1)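 Dual luciferase reporter in Cos7 or HEK293 cells cotransfected with full-length human VDR plasmid (pCMX-hVDR), reporter carrying three copies of osteopontin VDRE (SPPx3-TK-Luc) and sea pansy luciferase control (pRL-CMV). Activity normalized to 1,25D3 set as 1: 10−8 M in Cos7, 10−9 M in HEK293.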
(In a reporter assay the amount or activity of a reporter protein is the signal.)

Assay [2] deals with T1, Vitamin D3 receptor (Homo sapiens). Kind of assay: Agonist activity at human full-length VDR expressed in HEK293 cells by osteopontin luciferase reporter gene assay. In kind it is cell-based. The method in brief:
as §1

The target is the same in assay [3]. In words: Displacement of [3H]-1,25D3 from C-terminal GST-tagged human recombinant VDR LBD expressed in Escherichia coli BL21 (DE3) after 16 hrs by radioligand binding assay relative to 1,25D3. Put shortly: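 Competitive binding against [3H]-1,25D3 using human VDR-LBD expressed as C-terminal GST fusion from pGEX-VDR in E. coli BL21; IC50 derived.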
For assay [4], the target named is T2, Vitamin D3 receptor (Homo sapiens, UniProt P11473).
T2 sequence (P11473 whole entry): T1 sequence (whole entry)
In words: Displacement of [3H]-1,25D3 from C-terminal GST-tagged human recombinant VDR LBD expressed in Escherichia coli BL21 (DE3) after 16 hrs by radioligand binding assay. On the technique in general: In a radioligand displacement assay an active substance lowers the binding of a labelled ligand.

For assay [5], the target named is T3, Vitamin D3 receptor (Rattus norvegicus) (UniProt P13053).
T3 sequence (whole entry): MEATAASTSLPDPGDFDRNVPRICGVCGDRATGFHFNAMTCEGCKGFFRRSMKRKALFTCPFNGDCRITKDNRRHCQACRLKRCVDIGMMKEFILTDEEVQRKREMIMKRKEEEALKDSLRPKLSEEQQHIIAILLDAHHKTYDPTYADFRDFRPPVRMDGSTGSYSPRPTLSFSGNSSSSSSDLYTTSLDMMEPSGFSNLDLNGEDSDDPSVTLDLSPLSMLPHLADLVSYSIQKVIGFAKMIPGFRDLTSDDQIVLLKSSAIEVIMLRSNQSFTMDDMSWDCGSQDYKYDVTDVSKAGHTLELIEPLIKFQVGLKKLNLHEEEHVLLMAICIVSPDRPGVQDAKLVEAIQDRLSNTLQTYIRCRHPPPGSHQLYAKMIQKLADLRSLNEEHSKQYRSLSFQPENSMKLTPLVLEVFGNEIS
In words: Covalent binding affinity to rat VDR LBD (116 to 423 residues, 165-211 residues) at 5 equivalents after 30 hrs by ESI-MS analysis.

Assay [6] deals with T3, Vitamin D3 receptor (Rattus norvegicus). In words: Covalent binding affinity to rat VDR LBD (116 to 423 residues, 165-211 residues) assessed as covalently modified protein level at 5 equivalents by ESI-MS analysis. Particulars: TDE = time-dependent effect. The method in brief: (§2)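 Rat VDR-LBD (residues 116−423, Δ165−211) concentrated in 50 mM ammonium acetate pH 6.5, 10 μM, incubated with 5 equiv ligand at room temperature. Samples sampled over time (up to 6 h, or 24 h), infused at 30 μL/min, analysed by positive-ion ESI-MS, m/z 100−4000. Spectra deconvoluted to unmodified versus ligand-adduct protein mass peaks.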

Assay [7] has the same target. Kind of assay: Covalent binding affinity to rat VDR LBD (116 to 423 residues, 165-211 residues) at 2 equivalents after 24 hrs by ESI-MS analysis.
For assay [8] the target is unchanged. In words: Covalent binding affinity to rat VDR LBD (116 to 423 residues, 165-211 residues) at 5 equivalents by ESI-MS analysis. The method in brief:
as §2

Assay [9] has the same target. In words: Covalent binding affinity to rat VDR LBD (116 to 423 residues, 165-211 residues) assessed as time duration for complete covalent bond formation with protein at 5 equivalents by ESI-MS analysis. The method in brief:
as §2

Assay [10] has the same target. In words: Irreversible covalent binding affinity to rat VDR LBD (116 to 423 residues, 165-211 residues) at 2 equivalents after 24 hrs followed by compound wash out and subsequent addition of 10 equivalents of 1,25D3 and measured after 24 hrs by ESI-MS analysis. Put shortly: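 Rat VDR-LBD (Δ165−211) incubated with ligand for 24 h; covalent adduct confirmed by ESI-MS, then buffer exchanged to ligand-free buffer and 10 equiv 1,25D3 added. Positive-ion ESI-MS read for retained modified versus exchanged protein peaks.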

pIC50: −log10 of the molar value. Calls of active or inactive are those of the source. The calls are words filed in the database; no cut-off is given here.

As a reminder, the pIC50 is the negative decadic logarithm of the IC50, by convention in mol/L. For the compound `C=C1[C@H](O)CC(=C/C=C2\CCC[C@]3(C)[C@@H]([C@H](C)C(=O)/C=C/C=C/C)CC[C@@H]23)C[C@H]1O`, the outcome in assay [1], in assay [2] and in [5] was Active. Moreover, in assay [3], the Ratio IC50 came to 0.022. Also, in [4], the negative-log IC50 (pIC50) was 8.64.

`C=C1[C@H](O)CC(=C/C=C2\CCC[C@]3(C)[C@@H]([C@H](C)CCC(=O)/C=C/C)CC[C@@H]23)C[C@H]1O`: the outcome in assay [1], in assay [2], in assay [7], in [8] and in assay [10] was Active. The Ratio IC50 in assay [3] came out at 0.034. Besides, in [6], the Activity result was “Tde”. Further, the TIME in assay [9] turned out to be 3 h. In [4], the pIC50 was 8.74.

In the case of `C=CC(=O)CC[C@@H](C)[C@H]1CC[C@H]2/C(=C/C=C3C[C@@H](O)C(=C)[C@H](O)C3)CCC[C@]12C`, the outcome in assay [1], in assay [2], in [7], in assay [8] and in assay [10] was Active. In addition, the Ratio IC50 in [3] stood at 0.055. Moreover, in assay [6], the Activity entry was “Tde”. Further, in assay [9], the TIME worked out at 1.5 h. In assay [4], the pIC50 is 8.96.
